Test [1] concerns the target 5-hydroxytryptamine receptor 2A (Homo sapiens, UniProt P28223). Kind of test: Binding affinity against human 5-hydroxytryptamine 2A receptor using displacement of [3H]5-HT.
The target in test [2] is T1, 5-hydroxytryptamine receptor 2C (Homo sapiens, UniProt P28335).
T1 sequence (P28335 whole entry): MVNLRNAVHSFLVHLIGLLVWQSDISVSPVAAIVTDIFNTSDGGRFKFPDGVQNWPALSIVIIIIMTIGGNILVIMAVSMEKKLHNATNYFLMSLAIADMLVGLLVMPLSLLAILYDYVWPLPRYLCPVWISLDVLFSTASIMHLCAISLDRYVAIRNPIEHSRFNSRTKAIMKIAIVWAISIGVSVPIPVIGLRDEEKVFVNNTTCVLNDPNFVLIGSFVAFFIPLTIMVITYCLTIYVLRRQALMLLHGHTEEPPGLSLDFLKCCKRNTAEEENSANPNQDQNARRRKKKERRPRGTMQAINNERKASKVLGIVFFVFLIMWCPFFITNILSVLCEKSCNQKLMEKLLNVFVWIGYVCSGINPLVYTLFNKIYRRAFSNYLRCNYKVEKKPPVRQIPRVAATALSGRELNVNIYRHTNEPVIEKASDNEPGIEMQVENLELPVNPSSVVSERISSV
Kind of test: Binding affinity against human 5-hydroxytryptamine 2C receptor using displacement of [3H]DOB.

Test [3] addresses T2, 5-hydroxytryptamine receptor 2C (Rattus norvegicus) (UniProt P08909).
T2 sequence (whole entry): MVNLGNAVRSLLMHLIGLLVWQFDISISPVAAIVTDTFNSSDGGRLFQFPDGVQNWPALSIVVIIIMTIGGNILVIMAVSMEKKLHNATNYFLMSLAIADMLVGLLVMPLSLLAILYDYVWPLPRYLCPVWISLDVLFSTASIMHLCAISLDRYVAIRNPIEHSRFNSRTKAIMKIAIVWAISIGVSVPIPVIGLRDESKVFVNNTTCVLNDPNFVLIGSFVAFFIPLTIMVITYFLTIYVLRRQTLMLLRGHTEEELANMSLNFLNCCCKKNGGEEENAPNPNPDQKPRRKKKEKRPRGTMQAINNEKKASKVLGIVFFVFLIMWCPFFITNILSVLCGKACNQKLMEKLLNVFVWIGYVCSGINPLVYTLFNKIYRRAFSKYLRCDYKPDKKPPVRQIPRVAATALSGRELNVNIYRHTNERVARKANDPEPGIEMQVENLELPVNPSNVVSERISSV
The experiment in a line: Efficacy (pEC50) was evaluated for 5-HT2C receptor-mediated stimulation of IP3 formation in vitro in choroid plexus of the rat; inactive. Type of test: functional, tissue-based. In short, it runs like this:
(§1)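 Rat choroid plexus preloaded with [³H]myoinositol for 1 h at 37 °C in oxygenated Krebs. LiCl 10 mM and pargyline 10 µM added, then compound 10 min later. Six concentrations, top 0.1 mM, incubated 0.5 h at 37 °C. Stopped with HClO₄/EDTA, then IP₃ isolated. Three measures per point. Intrinsic activity is the maximum relative to 10 µM 5HT.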

Test [4] has as its target T2, 5-hydroxytryptamine receptor 2C (Rattus norvegicus). The experiment in a line: Induction of penile erection in rats after subcutaneous administration, indicative of 5-HT 2c receptor activation. Type of test: functional, organism-based. In short, it runs like this:
(§2)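 Male erection counts in RORO rats, 8 per dose, over 45 min. Drug is given in 0.3% Tween-80 in saline, sc at 5 mL/kg or orally at 10 mL/kg. Vehicle controls are included, and doses are expressed as salt weight. ED₅₀ by probit analysis, or the approximate dose at which half the rats respond.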

Test [5] has the same target. The experiment in a line: Intrinsic 5-HT 2c receptor activity as induced IP3 turnover in vitro in rat choroid plexus. Type of test: functional, tissue-based. In short, it runs like this: as §1
Test [6] concerns Rattus norvegicus. Kind of test: Compound was tested in schedule induced polydipsia in rats expressed as %maximum suppression at minimum effective dose of 10 mg/kg intraperitoneally. Type of test: functional. The note with it: route intraperitoneal.
Test [7] addresses T3, 5-hydroxytryptamine receptor 2C (Rattus norvegicus, UniProt P08909).
T3 sequence (P08909 whole entry): T2 sequence (whole entry)
Kind of test: Efficacy (pEC50) was evaluated for 5-HT2C receptor-mediated stimulation of IP3 formation in vitro in choroid plexus of the rat. It is filed as functional, tissue-based. Put shortly: as §1

Test [8] addresses T2, 5-hydroxytryptamine receptor 2C (Rattus norvegicus). Kind of test: Induction of penile erection in rats following p.o. administration, indicative of 5-HT 2c receptor activation. Type of test: functional, organism-based. In short, it runs like this:
as §2

The test system of test [9] is Rattus norvegicus. Kind of test: Compound was tested in schedule induced polydipsia in rats expressed as %maximum suppression at minimum effective dose of 30 mg/kg intraperitoneally. Type of test: functional. The note with it: route intraperitoneal.
Test [10] has as its target T2, 5-hydroxytryptamine receptor 2C (Rattus norvegicus). The experiment in a line: The compound was tested for induction of penile erection in rats after peroral administration; Inactive. It is filed as functional, organism-based. Put shortly:
as §2

Structures are written as SMILES. Activity calls are given as the source filed them. No cut-off for these calls is given here. Some results are limits rather than exact numbers.

Sequence of 5-hydroxytryptamine receptor 2A (P28223 whole entry): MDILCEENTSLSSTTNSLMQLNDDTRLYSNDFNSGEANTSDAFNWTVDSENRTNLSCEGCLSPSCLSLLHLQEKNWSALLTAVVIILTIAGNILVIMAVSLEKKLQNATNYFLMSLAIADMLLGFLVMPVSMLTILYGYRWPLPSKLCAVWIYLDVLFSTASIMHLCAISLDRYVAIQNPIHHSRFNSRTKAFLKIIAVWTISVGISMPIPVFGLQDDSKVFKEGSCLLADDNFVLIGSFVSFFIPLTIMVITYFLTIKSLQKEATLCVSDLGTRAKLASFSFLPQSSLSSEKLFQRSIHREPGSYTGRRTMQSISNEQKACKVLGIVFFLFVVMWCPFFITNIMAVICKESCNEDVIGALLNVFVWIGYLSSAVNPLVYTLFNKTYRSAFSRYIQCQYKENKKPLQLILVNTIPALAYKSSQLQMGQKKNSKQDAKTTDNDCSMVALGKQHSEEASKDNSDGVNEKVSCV

As a reminder, the Ki is a dissociation constant, usually derived from enzyme kinetics or from competition with a known ligand. A lower Ki goes with a stronger hold on the target. For orientation: ED50 means the dose that gives a 50% effect, or the effect in half of the subjects. As to `COc1cccc2c1Cc1ccn(CC(C)N)c1-2` (stereo not drawn), the Ki in test [1] was 3160 nM; in test [2], 100 nM. For the same compound, in [3], the “Log EC50” value is “inactive”. Besides, in [4], the median effective dose (ED50) was greater than 10 mg/kg.

A word on the EC50: it is the midpoint of the concentration-response curve. Low values mean a more potent agent, high ones a less potent agent. As to `C[C@H](N)Cn1ccc2cc(F)c(Cl)cc21`, the results for the Ki in [1] and in [2] were 31.6 nM and 1.26 nM, respectively. Also, the Efficacy in [5] was 1. In the test with Rattus norvegicus [6], the Max suppression is on record as -90%. In [7], this compound had an EC50 of 200 nM. The ED50 in [8] came out at 5.5 mg/kg; in [4], 0.5 mg/kg.

In the case of `CNCCC(Oc1ccc(C(F)(F)F)cc1)c1ccccc1` (stereo not drawn) [FLUOXETINE], the Max suppression in the test with Rattus norvegicus [9] is given as -11%.

With `C[C@@H](N)Cn1ccc2c(Cl)c(F)ccc21`, the Ki in test [1] is 10 nM; in test [2], 1.26 nM. Further, in [10], the ED50 entry is “inactive”. Moreover, the Efficacy in [5] was 0.9. This compound had an EC50 in test [7] of 794 nM. For the same compound, the ED50 in test [4] worked out at 3.3 mg/kg.

Values taken from ChEMBL document CHEMBL1130391, “Novel agonists of 5HT2C receptors. Synthesis and biological evaluation of substituted 2-(indol-1-yl)-1-methylethylamines and 2-(indeno[1,2-b]pyrrol-1-yl)-1-methylethylamines. Improved therapeutics for obsessive compulsive disorder” (J Med Chem, 1997).
